Measured values taken from ChEMBL document CHEMBL4334441, “Exploitation of Antibiotic Resistance as a Novel Drug Target: Development of a β-Lactamase-Activated Antibacterial Prodrug” (J Med Chem, 2019).
Converted amounts (≈) assume the structure as drawn.

Experiments:
[1] = Prodrug activation in ciprofloxacin sensitive Escherichia coli isolate EC16 expressing bacterial beta lactamase CTX-M-15 assessed as bacterial CTX-M-15-mediated ciprofloxacin release by measuring growth inhibition incubated for 18 hrs by broth microdilution method
[2] = test system: Escherichia coli; assay: Bactericidal activity against Escherichia coli CFT073 expressing pSU18 assessed as reduction in colony forming units at 78 nM measured after 6 hrs; format: ADME, organism-based; conditions: in vivo, 0.078 µM
How it was run: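 Time-kill assay on uropathogenic E. coli CFT073 carrying pSU18, either empty (pEMP, β-lactamase coding sequence absent) or encoding CTX-M-1. Cells were left untreated or exposed to drug, and viability was followed over time by CFU counts, with a 6 h incubation read-out.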

[3] = Prodrug activation in ciprofloxacin-resistant Escherichia coli isolate EC13 expressing bacterial beta lactamase CTX-M-15 assessed as bacterial CTX-M-15-mediated ciprofloxacin release by measuring growth inhibition incubated for 18 hrs by broth microdilution method
[4] = Prodrug activation in ciprofloxacin-resistant Escherichia coli isolate EC12 expressing bacterial beta lactamase CTX-M-15 assessed as bacterial CTX-M-15-mediated ciprofloxacin release by measuring growth inhibition incubated for 18 hrs by broth microdilution method
[5] = test system: Enterococcus faecalis; assay: Effect on growth of Enterococcus faecalis ATCC 29212 incubated for 18 hrs by broth microdilution method; format: organism-based; conditions: in vivo
[6] = Prodrug activation in ciprofloxacin-resistant Escherichia coli isolate EC19 expressing bacterial beta lactamase CTX-M-15 assessed as bacterial CTX-M-15-mediated ciprofloxacin release by measuring growth inhibition incubated for 18 hrs by broth microdilution method
[7] = test system: Escherichia coli; assay: Growth inhibition of Escherichia coli CFT073 expressing pSU18 incubated for 18 hrs in presence of human serum; format: organism-based
How it was run: (§1)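 MIC assay in E. coli CFT073 carrying pSU18 (empty pEMP or encoding CTX-M-1), run in the presence of human serum. The read-out is the minimal concentration inhibiting bacterial growth.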

[8] = test system: Escherichia coli; assay: Growth inhibition of ciprofloxacin-susceptible Escherichia coli CFT073 harboring pSU18 incubated for 18 hrs by broth microdilution method; format: organism-based; conditions: in vivo
How it was run: (§2)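 MIC determination in E. coli CFT073, either wild type or carrying pSU18 (empty pEMP, or encoding CTX-M, NDM-1 or KPC). Dose–response growth curves were run, and each point is the mean ± SEM of n = 3. The MIC is the minimal concentration that inhibits bacterial growth.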

[9] = test system: Escherichia coli; assay: Growth inhibition of Escherichia coli CFT073 incubated for 18 hrs by broth microdilution method; format: organism-based; conditions: in vivo; how it was run: as §2
[10] = Prodrug activation in ciprofloxacin sensitive Escherichia coli isolate EC11 expressing bacterial beta lactamase CTX-M-15 assessed as bacterial CTX-M-15-mediated ciprofloxacin release by measuring growth inhibition incubated for 18 hrs by broth microdilution method
[11] = test system: Bacteria; assay: Prodrug activation assessed as bacterial N-terminal His6-tagged CTX-M-15-mediated ciprofloxacin release by measuring inhibition of DNA gyrase activity 1 uM by SYBR Safe DNA gel staining-based agarose gel electrophoresis relative to control
How it was run: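 Cell-free assay using recombinant DNA gyrase with relaxed pBR322 plasmid DNA as substrate. Compounds were incubated with the gyrase and DNA in the absence or presence of purified recombinant β-lactamase CTX-M-15.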

[12] = test system: Enterococcus faecalis; assay: Effect on growth of Enterococcus faecalis GW01 incubated for 18 hrs by broth microdilution method; format: organism-based; conditions: in vivo
[13] = Prodrug activation in Escherichia coli CFT073 expressing beta lactamase CTX-M-1 assessed as bacterial CTX-M-1-mediated ciprofloxacin release by measuring growth inhibition incubated for 18 hrs by broth microdilution method; conditions: bacteria; how it was run: as §2
[14] = Ratio of prodrug activation in Escherichia coli CFT073 expressing beta lactamase CTX-M-1 assessed as bacterial CTX-M-1-mediated ciprofloxacin release by measuring bactericidal activity to bactericidal activity against Escherichia coli CFT073 expressing pSU18
[15] = Prodrug activation in Escherichia coli CFT073 expressing beta lactamase CTX-M-1 assessed as bacterial CTX-M-1-mediated ciprofloxacin release by measuring growth inhibition incubated for 18 hrs in presence of human serum by broth microdilution method; conditions: bacteria; how it was run: as §1
[16] = Prodrug activation in ciprofloxacin sensitive Escherichia coli isolate EC17 expressing bacterial beta lactamase CTX-M-15 assessed as bacterial CTX-M-15-mediated ciprofloxacin release by measuring growth inhibition incubated for 18 hrs by broth microdilution method
[17] = Prodrug activation in Escherichia coli CFT073 expressing NDM1 assessed as bacterial NDM1-mediated ciprofloxacin release by measuring growth inhibition incubated for 18 hr by broth microdilution method; conditions: bacteria; how it was run: as §2
[18] = Prodrug activation in Escherichia coli CFT073 expressing KPC3 assessed as bacterial KPC3-mediated ciprofloxacin release by measuring growth inhibition incubated for 18 hr by broth microdilution method; conditions: bacteria; how it was run: as §2

With `CC(=O)N[C@@H]1C(=O)N2C(C(=O)O)=C(COC(=O)c3cn(C4CC4)c4cc(N5CCNCC5)c(F)cc4c3=O)CS[C@H]12` the “growth inhibition (GI)” value [1] was “Active”, the Activity [2] was “Non-Toxic” and the “growth inhibition (GI)” value [3] was “Not Active”. For the same molecule, the “growth inhibition (GI)” value [4] was “Not Active”, the Activity [5] was “Non-Toxic” and the “growth inhibition (GI)” value [6] was “Not Active”. For the same molecule, the Activity [7] was “Non-Toxic”, the MIC [8] was 0.18 µg/mL (≈ 0.307 µM) and the MIC [9] was 0.18 µg/mL (≈ 0.307 µM). The “growth inhibition (GI)” value [10] was “Active”, the inhibition [11] was over 50% and the Activity [12] was “Non-Toxic”. For the same molecule, the MIC [13] was 0.04 µg/mL (≈ 0.0683 µM), the Ratio [14] was over 100 and the “growth inhibition (GI)” value [15] was “Active”. The “growth inhibition (GI)” value [16] was “Active”, the MIC [17] was 0.04 µg/mL (≈ 0.0683 µM) and the MIC [18] was 0.04 µg/mL (≈ 0.0683 µM).
